Reference: ChEMBL document CHEMBL3804820, “2-hydroxyisoquinoline-1,3(2H,4H)-diones (HIDs) as human immunodeficiency virus type 1 integrase inhibitors: Influence of the alkylcarboxamide substitution of position 4” (Eur J Med Chem, 2016)
Activity calls are given as the source filed them. The rule behind the calls is not given here.

Key:
CYP2D6 = CYP2D6 (Homo sapiens, UniProt P10635); test: Inhibition of human recombinant CYP2D6 using MFC as substrate at 10 uM incubated for 40 mins by fluorimetry relative to control; format: ADME; conditions: recombinant CYP2D6, probe MFC
Sequence of CYP2D6 (P10635 whole entry, canonical isoform): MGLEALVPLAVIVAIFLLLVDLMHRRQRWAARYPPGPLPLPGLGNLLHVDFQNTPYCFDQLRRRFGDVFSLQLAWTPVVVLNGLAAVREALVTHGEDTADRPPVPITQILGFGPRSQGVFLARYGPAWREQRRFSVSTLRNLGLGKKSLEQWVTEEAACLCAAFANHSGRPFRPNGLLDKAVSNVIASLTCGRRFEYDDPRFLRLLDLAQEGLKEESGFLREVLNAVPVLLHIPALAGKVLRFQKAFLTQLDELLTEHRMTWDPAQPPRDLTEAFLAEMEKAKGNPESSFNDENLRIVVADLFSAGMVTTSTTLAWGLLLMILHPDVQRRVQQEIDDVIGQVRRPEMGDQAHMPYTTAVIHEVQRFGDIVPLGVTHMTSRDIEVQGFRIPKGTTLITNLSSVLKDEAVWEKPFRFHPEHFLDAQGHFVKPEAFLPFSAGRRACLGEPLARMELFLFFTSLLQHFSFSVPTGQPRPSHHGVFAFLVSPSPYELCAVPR
Summary of the method: (§1)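 Recombinant CYP isoforms, each with its fluorogenic substrate: CYP1A2 and CYP2C19 with CEC, CYP2C9 and CYP2D6 with MFC, CYP3A4 with BFC. Read as percentage inhibition of control, standard contract assays.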

[1] = test system: Human immunodeficiency virus 1; test: Selectivity ratio of EC50 for raltegravir resistant HIV1 harboring integrase N155H mutant infected in human MT4 cells to EC50 for wild type HIV1 infected in human MT4 cells; format: functional
Summary of the method: (§2)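 MT-4 cells were infected with 100–300 CCID₅₀ of virus stock (titrated in MT-4 cells) in the presence of 5-fold serial drug dilutions. EC₅₀ is the concentration giving 50% protection against virus-induced cytopathic effect, read by MTT reduction (MT-4/MTT assay). The value is the fold-change in EC₅₀ for each mutant strain relative to the wild-type HIV-1 strain.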

CYP3A4 = CYP3A4 (Homo sapiens, UniProt P08684); test: Inhibition of human recombinant CYP3A4 using BFC as substrate at 10 uM incubated for 30 mins by fluorimetry relative to control; format: ADME; conditions: recombinant CYP3A4, probe BFC; summary of the method: as §1
Sequence of CYP3A4 (P08684 whole entry): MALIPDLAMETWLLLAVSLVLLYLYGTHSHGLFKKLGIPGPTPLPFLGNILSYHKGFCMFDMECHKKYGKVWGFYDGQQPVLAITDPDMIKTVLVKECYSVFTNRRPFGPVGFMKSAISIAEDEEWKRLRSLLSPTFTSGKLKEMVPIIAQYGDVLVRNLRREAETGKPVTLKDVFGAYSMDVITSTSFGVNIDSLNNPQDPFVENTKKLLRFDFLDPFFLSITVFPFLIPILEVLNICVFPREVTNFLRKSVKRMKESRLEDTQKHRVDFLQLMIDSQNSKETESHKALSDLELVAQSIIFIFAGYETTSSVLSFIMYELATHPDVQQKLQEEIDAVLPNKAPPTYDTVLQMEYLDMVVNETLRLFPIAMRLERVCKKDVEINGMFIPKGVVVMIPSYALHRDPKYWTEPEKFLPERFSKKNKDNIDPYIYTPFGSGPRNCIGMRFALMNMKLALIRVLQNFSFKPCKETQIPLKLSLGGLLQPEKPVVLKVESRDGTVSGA

HepG2 [2] = test: Cytotoxicity against human HepG2 cells assessed as increase in intracellular free calcium level at 1 uM after 72 hrs by fluorescent image analysis relative to untreated control; format: cell-based; conditions: hepg2, 72 h
Summary of the method: (§3)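 Contract in vitro cytotoxicity panel covering cell number, intracellular free calcium, nuclear size, membrane permeability and mitochondrial membrane potential. Compounds tested at 1.0, 30.0 and 100.0 µM; values are percentage change versus untreated control, and IC50 where derived.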

[3] = Cytotoxicity against human HepG2 cells assessed as reduction in mitochondrial membrane potential at 100 uM after 72 hrs by fluorescent image analysis relative to untreated control; format: cell-based; conditions: read-out: INH; summary of the method: as §3
CYP1A2 = molecular target: T1, CYP1A2 (Homo sapiens, UniProt P05177); test: Inhibition of human recombinant CYP1A2 using CEC as substrate at 10 uM incubated for 30 mins by fluorimetry relative to control; format: ADME; conditions: recombinant CYP1A2, probe CEC; summary of the method: as §1
T1 sequence (P05177 whole entry): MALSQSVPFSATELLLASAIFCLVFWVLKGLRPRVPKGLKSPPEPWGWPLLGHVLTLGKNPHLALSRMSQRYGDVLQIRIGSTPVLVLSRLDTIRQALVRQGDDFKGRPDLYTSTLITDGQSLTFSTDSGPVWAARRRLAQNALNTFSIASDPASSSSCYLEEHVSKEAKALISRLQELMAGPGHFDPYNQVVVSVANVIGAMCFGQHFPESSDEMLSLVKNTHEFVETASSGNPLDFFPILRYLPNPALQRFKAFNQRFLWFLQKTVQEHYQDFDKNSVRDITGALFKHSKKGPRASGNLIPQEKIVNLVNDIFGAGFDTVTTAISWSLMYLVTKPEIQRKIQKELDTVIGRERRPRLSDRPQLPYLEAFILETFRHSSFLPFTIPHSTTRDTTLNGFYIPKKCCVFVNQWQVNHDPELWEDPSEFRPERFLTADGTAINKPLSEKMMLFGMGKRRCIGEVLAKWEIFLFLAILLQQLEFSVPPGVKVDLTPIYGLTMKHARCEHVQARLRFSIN

CYP2C19 = CYP2C19 (Homo sapiens, UniProt P33261); test: Inhibition of human recombinant CYP2C19 using CEC as substrate at 10 uM incubated for 50 mins by fluorimetry relative to control; format: ADME; conditions: recombinant CYP2C19, probe CEC; summary of the method: as §1
Sequence of CYP2C19 (P33261 whole entry): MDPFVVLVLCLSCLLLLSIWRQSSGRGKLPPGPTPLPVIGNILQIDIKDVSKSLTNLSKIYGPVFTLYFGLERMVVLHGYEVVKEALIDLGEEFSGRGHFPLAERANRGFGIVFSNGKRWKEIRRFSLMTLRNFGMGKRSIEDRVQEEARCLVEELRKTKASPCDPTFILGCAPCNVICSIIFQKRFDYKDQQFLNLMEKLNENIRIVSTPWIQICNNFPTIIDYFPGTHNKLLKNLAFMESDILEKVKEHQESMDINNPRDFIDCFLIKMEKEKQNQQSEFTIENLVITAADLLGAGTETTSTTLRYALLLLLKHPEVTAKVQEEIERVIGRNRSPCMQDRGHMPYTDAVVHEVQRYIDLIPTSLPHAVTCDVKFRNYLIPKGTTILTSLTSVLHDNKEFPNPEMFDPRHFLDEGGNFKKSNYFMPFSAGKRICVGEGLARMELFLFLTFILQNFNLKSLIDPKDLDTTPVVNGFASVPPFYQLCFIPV

[4] = test system: Human immunodeficiency virus 1; test: Selectivity ratio of EC50 for raltegravir resistant HIV1 harboring integrase Q148H mutant infected in human MT4 cells to EC50 for wild type HIV1 infected in human MT4 cells; format: functional; summary of the method: as §2
[5] = Cytotoxicity against human HepG2 cells assessed as reduction in mitochondrial membrane potential at 30 uM after 72 hrs by fluorescent image analysis relative to untreated control; format: cell-based; conditions: read-out: INH; summary of the method: as §3
HepG2 [6] = test: Cytotoxicity against human HepG2 cells assessed as increase in membrane permeability at 100 uM after 72 hrs by fluorescent image analysis relative to untreated control; format: cell-based; conditions: hepg2, 72 h
[7] = Cytotoxicity against human HepG2 cells assessed as reduction in cell number at 1 uM after 72 hrs by fluorescent image analysis relative to untreated control; format: cell-based; conditions: read-out: INH; summary of the method: as §3
HepG2 [8] = test: Cytotoxicity against human HepG2 cells assessed as increase in membrane permeability at 30 uM after 72 hrs by fluorescent image analysis relative to untreated control; format: cell-based; conditions: hepg2, 72 h
[9] = Cytotoxicity against human HepG2 cells assessed as reduction in cell number at 30 uM after 72 hrs by fluorescent image analysis relative to untreated control; format: cell-based; conditions: read-out: INH; summary of the method: as §3
MDCK-II [10] = test: Inhibition of human P-gp expressed in MDCK2-MDR1 cells assessed as reduction in calcien-AM efflux at 1 uM incubated for 20 mins by fluorimetry relative to control; format: cell-based
Summary of the method: (§4)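 P-gp efflux inhibition in MDR1-MDCKII cells with calcein AM substrate, tested up to 100.0 µM. Read as percentage inhibition of control.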

hERG (KCNH2) [11] = molecular target: T2, hERG (KCNH2) (Homo sapiens, UniProt Q12809); test: in vitro; conditions: CHO-K1 cells expressing human ERG
T2 sequence (Q12809 whole entry): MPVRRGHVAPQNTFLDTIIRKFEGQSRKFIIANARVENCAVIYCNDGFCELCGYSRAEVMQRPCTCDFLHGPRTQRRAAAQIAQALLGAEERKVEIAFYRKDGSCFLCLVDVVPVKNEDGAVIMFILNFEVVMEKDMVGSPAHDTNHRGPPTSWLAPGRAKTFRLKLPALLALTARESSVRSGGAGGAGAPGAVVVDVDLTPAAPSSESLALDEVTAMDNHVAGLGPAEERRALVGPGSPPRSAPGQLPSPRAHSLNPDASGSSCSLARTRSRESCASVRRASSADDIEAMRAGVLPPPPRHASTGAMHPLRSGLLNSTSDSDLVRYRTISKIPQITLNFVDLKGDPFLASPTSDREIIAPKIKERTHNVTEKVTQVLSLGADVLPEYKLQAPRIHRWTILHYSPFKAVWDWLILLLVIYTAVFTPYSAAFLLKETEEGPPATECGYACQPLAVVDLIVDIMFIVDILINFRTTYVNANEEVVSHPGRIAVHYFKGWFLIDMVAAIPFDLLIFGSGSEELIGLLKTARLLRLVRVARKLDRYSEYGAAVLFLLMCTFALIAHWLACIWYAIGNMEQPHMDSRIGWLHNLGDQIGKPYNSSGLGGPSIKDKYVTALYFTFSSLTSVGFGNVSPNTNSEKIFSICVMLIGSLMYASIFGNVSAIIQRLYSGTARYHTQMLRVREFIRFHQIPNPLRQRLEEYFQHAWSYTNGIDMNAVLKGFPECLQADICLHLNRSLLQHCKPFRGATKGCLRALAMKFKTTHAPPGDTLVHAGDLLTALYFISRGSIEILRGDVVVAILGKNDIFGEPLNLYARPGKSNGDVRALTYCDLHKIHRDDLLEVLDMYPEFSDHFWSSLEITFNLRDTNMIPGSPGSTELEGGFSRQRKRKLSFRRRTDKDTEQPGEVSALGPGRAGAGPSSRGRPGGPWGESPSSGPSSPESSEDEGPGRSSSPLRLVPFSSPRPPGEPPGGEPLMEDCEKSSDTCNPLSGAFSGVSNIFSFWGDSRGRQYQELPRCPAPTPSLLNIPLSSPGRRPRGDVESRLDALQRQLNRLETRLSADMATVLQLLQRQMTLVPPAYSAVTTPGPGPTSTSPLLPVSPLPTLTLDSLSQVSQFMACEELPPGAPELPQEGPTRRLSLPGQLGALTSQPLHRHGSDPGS

HepG2 [12] = test: Cytotoxicity against human HepG2 cells assessed as increase in intracellular free calcium level at 100 uM after 72 hrs by fluorescent image analysis relative to untreated control; format: cell-based; conditions: hepg2, 72 h; summary of the method: as §3
CYP2C9 = CYP2C9 (Homo sapiens, UniProt P11712); test: Inhibition of human recombinant CYP2C9 using MFC as substrate at 10 uM incubated for 40 mins by fluorimetry relative to control; format: ADME; conditions: recombinant CYP2C9, probe MFC; summary of the method: as §1
Sequence of CYP2C9 (P11712 whole entry): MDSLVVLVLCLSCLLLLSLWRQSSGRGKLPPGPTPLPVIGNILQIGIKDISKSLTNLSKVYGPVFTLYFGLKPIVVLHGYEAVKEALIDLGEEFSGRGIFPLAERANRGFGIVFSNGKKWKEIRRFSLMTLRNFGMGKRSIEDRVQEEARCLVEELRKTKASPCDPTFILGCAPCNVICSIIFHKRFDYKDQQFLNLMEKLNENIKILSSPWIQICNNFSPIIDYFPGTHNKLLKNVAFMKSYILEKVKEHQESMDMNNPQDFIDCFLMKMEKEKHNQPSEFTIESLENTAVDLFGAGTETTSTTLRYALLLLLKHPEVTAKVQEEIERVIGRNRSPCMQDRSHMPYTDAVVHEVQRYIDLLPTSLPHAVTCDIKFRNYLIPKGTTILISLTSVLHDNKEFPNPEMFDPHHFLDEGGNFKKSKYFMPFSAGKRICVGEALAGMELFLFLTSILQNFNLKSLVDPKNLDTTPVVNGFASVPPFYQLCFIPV

MDCK-II [13] = test: Inhibition of human P-gp expressed in MDCK2-MDR1 cells assessed as reduction in calcien-AM efflux at 30 uM incubated for 20 mins by fluorimetry relative to control; format: cell-based; summary of the method: as §4
[14] = test system: Human immunodeficiency virus 1; test: Antiviral activity against HIV1 3B infected in human MT4 cells at 50 to 100 times antiviral EC50 added 1 to 25 hrs post infection assessed as time required for loss of inhibition of viral replication measured at 30 hrs post infection by p24 ELISA method; format: functional
[15] = Cytotoxicity against human HepG2 cells assessed as reduction in nuclear size at 100 uM after 72 hrs by fluorescent image analysis relative to untreated control; format: cell-based; conditions: read-out: INH; summary of the method: as §3
hERG (KCNH2) [16] = molecular target: T2, hERG (KCNH2); test: in vitro; conditions: CHO-K1 cells expressing human ERG; remark: listed apart in the source
MDCK-II [17] = test: Inhibition of human P-gp expressed in MDCK2-MDR1 cells assessed as reduction in calcien-AM efflux at 100 uM incubated for 20 mins by fluorimetry relative to control; format: cell-based; summary of the method: as §4
[18] = test system: Human immunodeficiency virus 1; test: Selectivity ratio of EC50 for raltegravir resistant HIV1 harboring integrase G140S/Q148H double mutant infected in human MT4 cells to EC50 for wild type HIV1 infected in human MT4 cells; format: functional; summary of the method: as §2
hERG (KCNH2) [19] = molecular target: T2, hERG (KCNH2); test: in vitro; conditions: CHO-K1 cells expressing human ERG; remark: listed apart in the source
[20] = Cytotoxicity against human HepG2 cells assessed as reduction in mitochondrial membrane potential at 1 uM after 72 hrs by fluorescent image analysis relative to untreated control; format: cell-based; conditions: read-out: INH; summary of the method: as §3
[21] = Cytotoxicity against human HepG2 cells assessed as reduction in nuclear size at 30 uM after 72 hrs by fluorescent image analysis relative to untreated control; format: cell-based; conditions: read-out: INH; summary of the method: as §3
HepG2 [22] = test: Cytotoxicity against human HepG2 cells assessed as increase in intracellular free calcium level at 30 uM after 72 hrs by fluorescent image analysis relative to untreated control; format: cell-based; conditions: hepg2, 72 h; summary of the method: as §3
[23] = Cytotoxicity against human HepG2 cells assessed as reduction in cell number at 100 uM after 72 hrs by fluorescent image analysis relative to untreated control; format: cell-based; conditions: read-out: INH; summary of the method: as §3
[24] = Cytotoxicity against human HepG2 cells assessed as reduction in nuclear size at 1 uM after 72 hrs by fluorescent image analysis relative to untreated control; format: cell-based; conditions: read-out: INH; summary of the method: as §3
HepG2 [25] = test: Cytotoxicity against human HepG2 cells assessed as increase in membrane permeability at 1 uM after 72 hrs by fluorescent image analysis relative to untreated control; format: cell-based; conditions: hepg2, 72 h

With O=C(NCc1ccc(F)cc1)C1C(=O)N(O)C(=O)c2ccccc21 (stereo not given) the inhibition at 40 min, 10 µM (CYP2D6) was 6.6%, the “Ratio EC50” value [1] was 1 and the inhibition at 0.5 h, 10 µM (CYP3A4) was 35.9%. It also gave an Activity (HepG2 [2]) of -1.7%, a cytotoxicity at 72 h, 100 µM [3] of 6.3% and an inhibition at 0.5 h, 10 µM (CYP1A2) of 5.2%. For the same compound, the inhibition at 50 min, 10 µM (CYP2C19) was 18%, the “Ratio EC50” value [4] was 1 and the cytotoxicity at 72 h, 30 µM [5] was -21.2%. For the same compound, the Activity (HepG2 [6]) was 41.2%, the cytotoxicity at 72 h, 1 µM [7] was -22.8% and the Activity (HepG2 [8]) was 20.3%. It also gave a cytotoxicity at 72 h, 30 µM [9] of 25.7%, an inhibition (MDCK-II [10]) of -5.4% and an inhibition at 5 min, 10 µM (hERG (KCNH2) [11]) of 13.3%. It also gave an Activity (HepG2 [12]) of 29.9%, an inhibition at 40 min, 10 µM (CYP2C9) of 6.4% and an inhibition (MDCK-II [13]) of -4%. The Activity [14] was “Active”, the cytotoxicity at 72 h, 100 µM [15] was 18.7% and the inhibition at 5 min, 1 µM (hERG (KCNH2) [16]) was 10.6%. The inhibition (MDCK-II [17]) was -3.7%, the “Ratio EC50” value [18] was 1 and the inhibition at 5 min, 0.1 µM (hERG (KCNH2) [19]) was 3.4%. For the same compound, the cytotoxicity at 72 h, 1 µM [20] was 11.8%, the cytotoxicity at 72 h, 30 µM [21] was 13.1% and the Activity (HepG2 [22]) was 9.6%. For the same compound, the cytotoxicity at 72 h, 100 µM [23] was 16%, the cytotoxicity at 72 h, 1 µM [24] was -1% and the Activity (HepG2 [25]) was -0.5%.
